Laboratory results as given in ChEMBL document CHEMBL1667846, “Optimization of a novel class of benzimidazole-based farnesoid X receptor (FXR) agonists to improve physicochemical and ADME properties” (Bioorg Med Chem Lett, 2011).
≈ marks a conversion by molar mass, not a printed value.

Experiments:
[1] = Solubility of the compound in 0.05 M phosphate buffer at pH 6.5; assay type: physicochemical
[2] = Lipophilicity log D of the compound at pH 7.4; assay type: physicochemical; conditions: buffer
Procedure, shortened: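 Lipophilicity measured as log D at pH 7.4.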

[3] = Oral bioavailability in Wistar rat at 2 mg/kg, iv or 5 mg/kg, po; assay type: ADME, organism-based; conditions: in vivo
Procedure, shortened: (§1)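 Male C57BL/6 mice (4 mg/kg iv, 10 mg/kg po) and male Wistar rats (2 mg/kg iv, 5 mg/kg po), single doses. Oral vehicle was 7.5% gelatin in 0.62% aqueous NaCl. Intravenous vehicle was 30% N-methylpyrrolidinone in aqueous 100 mM TRIS buffer pH 8.5. Reported parameters were Cl, Cmax/dose, Vss, AUC/dose, t1/2 and oral bioavailability F.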

[4] = Cmax in C57BL/6 mouse at 4 mg/kg, iv or 10 mg/kg, po; assay type: ADME, organism-based; conditions: in vivo; procedure, shortened: as §1
[5] = Volume of distribution at steady state in C57BL/6 mouse at 4 mg/kg, iv; assay type: ADME, organism-based; design: dose 4 mg/kg, route intravenous; conditions: in vivo, read-out: Vdss; procedure, shortened: as §1
[6] = Cmax in Wistar rat at 2 mg/kg, iv or 5 mg/kg, po; assay type: ADME, organism-based; conditions: in vivo; procedure, shortened: as §1
[7] = Oral bioavailability in C57BL/6 mouse at 4 mg/kg, iv or 10 mg/kg, po; assay type: ADME, organism-based; conditions: in vivo; procedure, shortened: as §1
[8] = AUC in Wistar rat at 2 mg/kg, iv or 5 mg/kg, po; assay type: ADME, organism-based; conditions: plasma; procedure, shortened: as §1
[9] = AUC in C57BL/6 mouse at 4 mg/kg, iv or 10 mg/kg, po; assay type: ADME, organism-based; conditions: plasma; procedure, shortened: as §1
[10] = Volume of distribution at steady state in Wistar rat at 2 mg/kg, iv or 5 mg/kg, po; assay type: ADME, organism-based; conditions: in vivo, read-out: Vdss; procedure, shortened: as §1

SMILES | solubility [1] [µg/mL] | logD [2] | other results
COc1ccc(-c2nc3cc(F)c(F)cc3n2[C@H](C(=O)N[C@H]2CC[C@H](C(=O)O)CC2)C2CCCCC2)c(OC)n1 | 465 (≈ 835 µM) | 1.91 | 
O=C(N[C@H]1CC[C@H](O)CC1)[C@H](C1CCCCC1)n1c(-c2ccc(Cl)cc2)nc2cc(F)c(F)cc21 | 17 (≈ 33.9 µM) | > 4 | 
O=C(N[C@H]1CC[C@H](C(=O)O)CC1)[C@H](C1CCCCC1)n1c(-c2ccc(Cl)cc2)nc2cc(F)c(F)cc21 | 395 (≈ 745 µM) | 2.49 | 
O=C(O)c1ccc(NC(=O)[C@H](C2CCCCC2)n2c(-c3ccc(Cl)cc3)nc3cc(F)c(F)cc32)cc1 | 88 (≈ 168 µM) | 3.06 | 
O=C(O)c1ccc(NC(=O)[C@H](C2CCCCC2)n2c(-c3ccc(Cl)cc3)nc3cc(F)c(F)cc32)c(Cl)c1 | 51 (≈ 91.3 µM) | 2.98 | 
O=C(O)c1ccc(NC(=O)[C@H](C2CCCCC2)n2c(-c3ccc(Cl)cc3)nc3ccccc32)c(C(F)(F)F)c1 | 175 (≈ 315 µM) | 2.34 | 
Cc1cc(C(=O)O)ccc1NC(=O)[C@H](C1CCCCC1)n1c(-c2ccc(Cl)cc2)nc2cc(F)c(F)cc21 | 32 (≈ 59.5 µM) | 2.83 | 
O=C(NC1CCCCC1)[C@H](C1CCCCC1)n1c(-c2ccc(Cl)cc2)nc2cc(F)c(Cl)cc21 | < 1 | > 4 | 
O=C(Nc1ccc(OC2(C(=O)O)CC2)cc1F)[C@H](C1CCCCC1)n1c(-c2ccc(Cl)cc2)nc2cc(F)c(F)cc21 | 280 (≈ 468 µM) | 2.32 | 
O=C(Nc1ccc(-c2nnn[nH]2)cc1F)[C@H](C1CCCCC1)n1c(-c2ccc(Cl)cc2)nc2cc(F)c(F)cc21 | 490 (≈ 866 µM) | 2.96 | 
O=C(O)c1ccc(NC(=O)[C@H](C2CCCCC2)n2c(-c3ccc(Cl)cc3)nc3cc(F)c(F)cc32)c(F)c1 | 115 (≈ 212 µM) | 2.66 | bioavailability [3]: 59%; Cmax/dose [4]: 205 ng/mL; Vd [5]: 1.24 L/kg; Cmax/dose [6]: 270 ng/mL; bioavailability [7]: 33%; AUC [8]: 3030 ng·h/mL; AUC [9]: 5430 ng·h/mL; Vd [10]: 0.62 L/kg
O=C(NC1CCCCC1)[C@H](C1CCCCC1)n1c(-c2ccc(Cl)cc2)nc2cc(F)c(F)cc21 | < 1 | > 4 | 
